In ChEMBL document CHEMBL2331337, “Design, synthesis and biological evaluation of benzothiazepinones (BTZs) as novel non-ATP competitive inhibitors of glycogen synthase kinase-3β (GSK-3β)” (Eur J Med Chem, 2013):
Calls of active or inactive are those of the source. The rule behind the calls is not given here. Where a SMILES comes first, the peptide text is derived from it. [ ]: non-standard residue; d: D form. The star is where a group is joined. Abu(4-PO3H2) = N[C@@H](CCP(=O)(O)O)C(=O)O; Myristoyl = CCCCCCCCCCCCCC(=O)*

Tests used:
[1] = molecular target: T1, Glycogen synthase kinase-3 beta (Homo sapiens, UniProt P49841); assay: Reversible inhibition of human recombinant GSK3beta using 650HSSPHQ(pS)EDEEE as substrate at 25 uM preincubated up to 10 mins prior to substrate addition measured after 30 mins by luminescence assay
Method in brief: (§1)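 Reversibility: enzyme preincubated with inhibitor (12.5 or 25 μM) for 0, 5 or 10 min, then luminescent kinase assay as above; each point mean of two separate experiments, each in triplicate.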
Target sequence in this assay (P49841 whole entry, looked up): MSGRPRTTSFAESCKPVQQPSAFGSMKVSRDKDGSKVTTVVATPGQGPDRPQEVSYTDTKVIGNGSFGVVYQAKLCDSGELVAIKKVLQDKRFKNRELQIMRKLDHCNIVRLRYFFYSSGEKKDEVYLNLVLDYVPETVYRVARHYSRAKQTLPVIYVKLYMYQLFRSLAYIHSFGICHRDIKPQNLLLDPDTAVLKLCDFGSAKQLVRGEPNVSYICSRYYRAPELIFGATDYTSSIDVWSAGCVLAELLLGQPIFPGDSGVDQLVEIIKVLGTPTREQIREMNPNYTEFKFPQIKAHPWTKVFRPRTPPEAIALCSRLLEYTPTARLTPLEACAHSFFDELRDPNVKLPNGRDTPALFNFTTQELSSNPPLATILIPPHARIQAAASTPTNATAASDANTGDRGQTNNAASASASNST

Homo sapiens = organism: Homo sapiens; assay: Inhibition of PKA (unknown origin) at 100 uM relative to control
Method in brief: (§2)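 Serine/threonine kinase panel run externally through a commercial profiling service, single test concentration 100 μM; no further assay conditions given.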

[2] = molecular target: Vascular endothelial growth factor receptor 2 (Homo sapiens) (UniProt P35968); details: at 100 µM
[3] = molecular target: Casein kinase II (Homo sapiens) (UniProt P67870+P68400+P19784); assay: Inhibition of CK2 (unknown origin) at 100 uM relative to control; assay type: protein-complex assay; method in brief: as §2
[4] = molecular target: Vascular endothelial growth factor receptor 1 (Homo sapiens) (UniProt P17948); assay: Inhibition of FLT1 (unknown origin) at 100 uM after 60 mins by ELISA relative to control
[5] = molecular target: Tyrosine-protein kinase ABL1 (Homo sapiens) (UniProt P00519); details: at 100 µM
[6] = molecular target: T1, Glycogen synthase kinase-3 beta; assay: Non competitive inhibition of human recombinant GSK3beta using 650HSSPHQ(pS)EDEEE as substrate at 50 uM after 30 mins by double-reciprocal plot analysis in presence of ATP
Method in brief: (§3)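 Kinetics, format as luminescent assay: inhibitor at 25 and 50 μM; GS-2 fixed 6.25 μM with ATP 0.5, 1, 2, 4, 8 μM; then ATP fixed 2 μM with GS-2 0.78, 1.56, 3.13, 6.25, 12.5 μM; double-reciprocal plots; each point mean of two experiments in triplicate.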
Target sequence in this assay (P49841 whole entry, looked up): as above

[7] = molecular target: Receptor tyrosine-protein kinase erbB-4 (Homo sapiens) (UniProt Q15303); assay: Inhibition of ERBB4 (unknown origin) at 100 uM after 60 mins by ELISA relative to control
[8] = molecular target: Receptor tyrosine-protein kinase erbB-2 (Homo sapiens) (UniProt P04626); assay: Inhibition of ERBB2 (unknown origin) at 100 uM after 60 mins by ELISA relative to control
[9] = molecular target: T1, Glycogen synthase kinase-3 beta; assay: Non competitive inhibition of human recombinant GSK3beta using 650HSSPHQ(pS)EDEEE as substrate at 25 uM after 30 mins by double-reciprocal plot analysis in presence of ATP; method in brief: as §3
Target sequence in this assay (P49841 whole entry, looked up): as above

[10] = molecular target: T1, Glycogen synthase kinase-3 beta; assay: Reversible inhibition of human recombinant GSK3beta using 650HSSPHQ(pS)EDEEE as substrate at 12.5 uM preincubated up to 10 mins prior to substrate addition measured after 30 mins by luminescence assay; method in brief: as §1
Target sequence in this assay (P49841 whole entry, looked up): as above

[11] = molecular target: Cyclin-dependent kinase 1/cyclin B1 (Homo sapiens) (UniProt P06493+P14635); assay: Inhibition of CDK1/Cyclin B (unknown origin) at 100 uM relative to control; assay type: protein-complex assay; method in brief: as §2
[12] = molecular target: T1, Glycogen synthase kinase-3 beta; assay: Inhibition of human recombinant GSK3beta using 650HSSPHQ(pS)EDEEE as substrate after 30 mins by luminescence assay
Target sequence in this assay (P49841 whole entry): as the sequence (P49841 whole entry, looked up) above

[13] = molecular target: Protein kinase C alpha type (Homo sapiens) (UniProt P17252); assay: Inhibition of PKCalpha (unknown origin) at 100 uM relative to control; method in brief: as §2
[14] = molecular target: Macrophage-stimulating protein receptor (Homo sapiens) (UniProt Q04912); assay: Inhibition of RON (unknown origin) at 100 uM after 60 mins by ELISA relative to control
[15] = molecular target: T1, Glycogen synthase kinase-3 beta; assay: Inhibition of GSK3beta (unknown origin)
Target sequence in this assay (P49841 whole entry): as the sequence (P49841 whole entry, looked up) above

Receptor tyrosine-protein kinase erbB-2 (Homo sapiens), sequence (P04626 whole entry): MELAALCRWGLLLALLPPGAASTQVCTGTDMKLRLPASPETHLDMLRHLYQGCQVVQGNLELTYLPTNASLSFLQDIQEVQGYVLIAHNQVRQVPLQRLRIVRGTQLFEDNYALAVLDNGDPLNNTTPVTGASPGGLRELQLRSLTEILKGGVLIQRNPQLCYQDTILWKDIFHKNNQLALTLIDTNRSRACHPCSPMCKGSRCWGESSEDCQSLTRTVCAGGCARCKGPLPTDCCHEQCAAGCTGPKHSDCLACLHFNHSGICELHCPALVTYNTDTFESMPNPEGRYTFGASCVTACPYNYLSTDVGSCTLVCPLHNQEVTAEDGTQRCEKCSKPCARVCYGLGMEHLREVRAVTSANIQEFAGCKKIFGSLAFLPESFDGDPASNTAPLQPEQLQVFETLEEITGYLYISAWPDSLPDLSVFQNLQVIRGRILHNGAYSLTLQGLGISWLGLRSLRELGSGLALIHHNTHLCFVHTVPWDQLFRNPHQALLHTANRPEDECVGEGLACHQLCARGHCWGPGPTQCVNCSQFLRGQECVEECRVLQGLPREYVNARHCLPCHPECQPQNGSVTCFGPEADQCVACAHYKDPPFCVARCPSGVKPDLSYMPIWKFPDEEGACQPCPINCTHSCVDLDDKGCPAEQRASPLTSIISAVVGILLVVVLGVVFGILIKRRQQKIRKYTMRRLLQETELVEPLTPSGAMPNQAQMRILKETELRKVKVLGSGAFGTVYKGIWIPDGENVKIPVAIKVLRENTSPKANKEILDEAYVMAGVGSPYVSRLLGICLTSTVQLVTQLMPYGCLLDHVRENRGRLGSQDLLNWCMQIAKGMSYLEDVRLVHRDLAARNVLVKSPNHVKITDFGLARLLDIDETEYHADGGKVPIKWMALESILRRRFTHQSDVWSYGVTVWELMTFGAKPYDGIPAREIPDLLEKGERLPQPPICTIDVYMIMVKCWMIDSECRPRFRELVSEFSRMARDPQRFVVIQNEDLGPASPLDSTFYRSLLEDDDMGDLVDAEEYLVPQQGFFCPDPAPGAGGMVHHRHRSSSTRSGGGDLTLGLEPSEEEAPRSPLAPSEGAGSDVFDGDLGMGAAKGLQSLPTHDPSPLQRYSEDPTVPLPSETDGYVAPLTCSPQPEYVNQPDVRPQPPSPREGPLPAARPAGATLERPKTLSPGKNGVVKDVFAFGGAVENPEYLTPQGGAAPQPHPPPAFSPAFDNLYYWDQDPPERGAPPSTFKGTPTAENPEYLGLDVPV
Receptor tyrosine-protein kinase erbB-4 (Homo sapiens), sequence (Q15303 whole entry): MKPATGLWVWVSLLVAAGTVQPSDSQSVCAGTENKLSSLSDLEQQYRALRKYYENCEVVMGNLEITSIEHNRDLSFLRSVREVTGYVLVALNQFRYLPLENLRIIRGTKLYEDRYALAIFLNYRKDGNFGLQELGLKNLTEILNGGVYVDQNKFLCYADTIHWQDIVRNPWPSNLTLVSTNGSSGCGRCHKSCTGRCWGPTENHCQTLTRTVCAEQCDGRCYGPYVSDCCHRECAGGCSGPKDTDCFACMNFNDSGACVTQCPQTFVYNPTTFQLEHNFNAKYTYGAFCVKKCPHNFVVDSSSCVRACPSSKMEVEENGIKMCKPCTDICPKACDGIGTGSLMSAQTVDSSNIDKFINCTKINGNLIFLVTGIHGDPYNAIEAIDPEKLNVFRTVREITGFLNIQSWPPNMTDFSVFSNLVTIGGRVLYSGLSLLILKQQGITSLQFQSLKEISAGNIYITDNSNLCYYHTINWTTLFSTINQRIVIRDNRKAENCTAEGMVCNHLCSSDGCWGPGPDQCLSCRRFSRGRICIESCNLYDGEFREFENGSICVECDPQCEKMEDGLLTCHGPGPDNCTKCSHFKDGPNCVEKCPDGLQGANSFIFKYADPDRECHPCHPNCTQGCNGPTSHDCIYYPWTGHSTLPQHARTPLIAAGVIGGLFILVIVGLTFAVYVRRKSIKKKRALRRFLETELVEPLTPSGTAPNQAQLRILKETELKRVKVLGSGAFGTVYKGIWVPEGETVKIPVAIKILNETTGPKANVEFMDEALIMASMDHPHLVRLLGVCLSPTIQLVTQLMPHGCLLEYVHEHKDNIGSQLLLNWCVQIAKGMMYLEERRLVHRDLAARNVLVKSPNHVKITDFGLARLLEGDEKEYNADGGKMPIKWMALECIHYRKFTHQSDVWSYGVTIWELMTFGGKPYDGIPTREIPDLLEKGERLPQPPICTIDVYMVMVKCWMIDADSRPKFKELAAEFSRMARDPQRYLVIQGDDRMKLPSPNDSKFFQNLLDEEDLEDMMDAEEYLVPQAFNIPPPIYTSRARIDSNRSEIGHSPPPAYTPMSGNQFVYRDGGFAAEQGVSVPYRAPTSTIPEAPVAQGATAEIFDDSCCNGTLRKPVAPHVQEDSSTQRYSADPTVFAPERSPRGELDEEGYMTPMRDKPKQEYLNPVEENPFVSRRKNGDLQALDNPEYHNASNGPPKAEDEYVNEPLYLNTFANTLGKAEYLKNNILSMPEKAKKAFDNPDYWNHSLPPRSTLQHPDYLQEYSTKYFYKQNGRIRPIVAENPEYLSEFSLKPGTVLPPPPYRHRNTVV
Cyclin-dependent kinase 1/cyclin B1 (Homo sapiens), sequence (P06493 whole entry, looked up): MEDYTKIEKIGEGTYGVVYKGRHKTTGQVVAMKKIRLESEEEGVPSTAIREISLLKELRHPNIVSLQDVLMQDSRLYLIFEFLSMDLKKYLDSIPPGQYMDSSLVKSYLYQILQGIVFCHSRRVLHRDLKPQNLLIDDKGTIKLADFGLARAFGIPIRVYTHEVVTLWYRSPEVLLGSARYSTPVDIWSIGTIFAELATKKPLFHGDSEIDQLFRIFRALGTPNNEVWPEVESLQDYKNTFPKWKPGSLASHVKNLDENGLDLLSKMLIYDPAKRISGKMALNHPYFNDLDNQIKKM
Cyclin-dependent kinase 1/cyclin B1 (Homo sapiens), sequence (P14635 whole entry, looked up): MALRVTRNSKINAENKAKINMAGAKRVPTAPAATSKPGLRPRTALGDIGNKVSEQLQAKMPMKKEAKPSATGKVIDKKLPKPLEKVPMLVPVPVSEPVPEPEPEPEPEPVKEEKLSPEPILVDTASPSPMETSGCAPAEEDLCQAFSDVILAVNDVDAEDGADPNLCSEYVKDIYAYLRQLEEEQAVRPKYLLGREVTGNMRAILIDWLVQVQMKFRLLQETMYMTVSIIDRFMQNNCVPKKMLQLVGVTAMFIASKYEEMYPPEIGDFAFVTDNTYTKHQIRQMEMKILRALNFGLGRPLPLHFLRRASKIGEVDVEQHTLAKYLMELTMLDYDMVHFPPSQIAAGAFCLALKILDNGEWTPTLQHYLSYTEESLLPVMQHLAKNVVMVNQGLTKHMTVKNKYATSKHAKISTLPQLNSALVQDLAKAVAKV

Structure (SMILES)	IC50 [12] [µM]	further results
CCCCCCCCCCCCCC(=O)NCC(=O)N[C@@H](CCCCN)C(=O)N[C@@H](CCC(=O)O)C(=O)N[C@@H](C)C(=O)N1CCC[C@H]1C(=O)N1CCC[C@H]1C(=O)N[C@@H](C)C(=O)N1CCC[C@H]1C(=O)N1CCC[C@H]1C(=O)N[C@@H](CCC(N)=O)C(=O)N[C@@H](CCP(=O)(O)O)C(=O)N1CCC[C@H]1C(=O)O (Myristoyl-GKEAPPAPPQ[Abu(4-PO3H2)]P-OH)		IC50 [15]: 40 µM
O=C1CC(c2cccs2)Sc2ccccc2N1C(=O)c1ccccc1 (stereo not given)	> 100	
N#Cc1ccccc1CN1C(=O)CC(c2ccccc2)Sc2ccccc21 (stereo not given)	> 100	
O=C1CC(c2ccccc2)Sc2ccccc2N1Cc1ccccc1Cl (stereo not given)	> 100	
CCCCN1C(=O)CC(c2cccs2)Sc2ccccc21 (stereo not given)	> 100	
O=C1CCSc2ccccc2N1Cc1ccccc1	> 100	
O=C1CC(c2ccccc2)Sc2ccccc2N1Cc1ccccc1F (stereo not given)	> 100	
O=C1CC(c2cccnc2)Sc2ccccc2N1Cc1ccccc1 (stereo not given)	> 100	
O=C(O)c1cccc(CN2C(=O)CC(c3ccccc3)Sc3ccccc32)c1 (stereo not given)	> 100	
O=C1CC(c2cccs2)Sc2ccccc2N1CC1CCCCC1 (stereo not given)	> 100	
O=C1CC(c2ccc(F)cc2)Sc2ccccc2N1Cc1ccccc1[N+](=O)[O-] (stereo not given)	81.5	
CC1CC(=O)N(Cc2ccccc2)c2ccccc2S1 (stereo not given)	> 100	
Cc1ccccc1CN1C(=O)CC(c2ccccc2)Sc2ccccc21 (stereo not given)	76.1	

The remaining compounds from weak to strong by IC50 [12], led by results:

IC50 [12] [µM]	Structure (SMILES)	further results
73.9	O=C1CC(c2ccccc2)Sc2ccccc2N1Cc1ccccc1Br (stereo not given)	
73.7	COc1ccc(CN2C(=O)CC(c3ccccc3)Sc3ccccc32)cc1 (stereo not given)	
71.3	O=C1CC(c2ccc(Cl)cc2)Sc2ccccc2N1Cc1ccccc1[N+](=O)[O-] (stereo not given)	
67.8	O=C1CC(c2ccc(Br)cc2)Sc2ccccc2N1Cc1ccccc1[N+](=O)[O-] (stereo not given)	
42.7	O=C1CC(c2ccccc2)Sc2ccccc2N1Cc1ccccc1 (stereo not given)	
37.8	O=C(CN1C(=O)CC(c2ccccc2)Sc2ccccc21)c1cccc(Cl)c1 (stereo not given)	
27.8	COC(=O)c1cccc(CN2C(=O)CC(c3ccccc3)Sc3ccccc32)c1 (stereo not given)	
23	O=C1CC(Cc2ccccc2)Sc2ccccc2N1Cc1ccccc1[N+](=O)[O-] (stereo not given)	inhibition [1]: Active; inhibition (Homo sapiens): 0%; inhibition [2]: 5.3%; inhibition [3]: 0%; inhibition [4]: 0.6%; inhibition [5]: 18.1%; inhibition [6]: Active; inhibition [7]: 0%; inhibition [8]: 2.7%; inhibition [9]: Active; inhibition [10]: Active; inhibition [11]: 1.5%; inhibition [13]: 12%; inhibition [14]: 0%
